Target: HRP-labeled WGA
Experiment: Enzyme-linked lectin assay
Design: species or system Triticum vulgaris
Details: inhibition of binding of HRP-labeled WGA to covalently immobilized GlcNAc
Method in brief: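 ELLA in which the test compound competes with a surface-coated reference ligand for lectin binding. Dose–response curves were recorded over a concentration series. IC50 is the concentration giving 50% inhibition of lectin binding.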

For `CC(=O)N[C@@H]1[C@@H](O)[C@H](O)[C@@H](CO)O[C@H]1O` [GlcNAc, N-acetylglucosamine], the IC50 was 15 mM.

Reference: publication PMC8159369 (Chemical Science, 2020)
